Activity calls are given as the source filed them.
What was measured:
[1] = Drug degradation assessed as hydrolysis in 1M NaOH […] by HPLC analysis; assay type: physicochemical; conditions: buffer
[2] = 1-Octanol-water partition coefficient, log P of the compound by UV spectrophotometry-based shake flask method; assay type: physicochemical
[3] = species on record: Danio rerio; experiment: Depigmentation effect on zebrafish assessed as increase in binary threshold incubated for 63 hrs post fertilization by microscopic analysis; assay type: functional, organism-based
In short: (§1)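 Synchronized zebrafish embryos were kept in embryo medium containing compound at 50, 100 or 200 μM, added from DMSO to a final 0.1%. Mock control was 0.1% DMSO; positive control was HQ at 100 μM. Larval pigment spots were selected manually from dorsal-view microscope images, excluding eyes and yolk. Image analysis gave binary threshold, histogram and black-spot size; eye colour was scored visually. Data are means ± SEM versus mock.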

[4] = species on record: Danio rerio; experiment: Depigmentation effect on zebrafish assessed as eye color change from black to gray incubated for 63 hrs post fertilization by microscopic analysis; assay type: functional, organism-based; in short: as §1
[5] = species on record: Danio rerio; experiment: Depigmentation effect on zebrafish assessed as decrease in size of black spots incubated for 63 hrs post fertilization by microscopic analysis; assay type: functional, organism-based; in short: as §1
[6] = Cytotoxicity against human HF16 cells assessed as decrease in cell viability at 200 uM after 24 hrs by MTT assay; assay type: cell-based
In short: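 HF-16 human fetal foreskin fibroblasts exposed to compound at 200 μM, with 0.1% DMSO as vehicle control, for 24 hr. Viability was read by MTT assay. Data are means ± SEM, compared against the vehicle control.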

[7] = Photostability of compound after 18 hrs under UV irradition condition; assay type: physicochemical
In short: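 Compound at 0.1 mM in 1X PBS, pH 7.4, was exposed to UV at ambient conditions for 18 h. UV spectra were compared before and after exposure; the HQ absorption band is at 289 nm.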

[8] = Drug degradation of compound assessed as Cu2+-mediated oxidation; assay type: physicochemical
In short: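 Compound at 0.1 mM in 1X PBS, pH 7.4, was treated with 20 μM Cu2+. UV absorption spectra were recorded over a time course.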

[9] = species on record: Danio rerio; experiment: Depigmentation effect on zebrafish assessed as increase in histogram of black spots incubated for 63 hrs post fertilization by microscopic analysis; assay type: functional, organism-based; in short: as §1
[10] = species on record: Danio rerio; experiment: Inhibition of pigmentation in zebrafish assessed as decrease in size of black spots pre-treated with 0.2 mM compound at 9 hrs post fertilization followed by compound exposure for 37 hrs by microscopic analysis; assay type: functional, organism-based
[11] = species on record: Danio rerio; experiment: Inhibition of pigmentation in zebrafish assessed as decrease in size of black spots pre-treated with 0.2 mM compound at 9 hrs post fertilization followed by mock treatment for 37 hrs by microscopic analysis; assay type: functional, organism-based
[12] = species on record: Danio rerio; experiment: Inhibition of alpha-MSH-induced pigmentation in zebrafish assessed as increase in binary threshold pre-treated with 0.2 mM compound at 9 hrs post fertilization followed by compound exposure for 37 hrs by microscopic analysis; assay type: functional, organism-based
[13] = species on record: Danio rerio; experiment: Inhibition pigmentation in zebrafish assessed as increase in binary threshold pre-treated with 0.2 mM compound at 9 hrs post fertilization followed by mock treatment for 37 hrs by microscopic analysis; assay type: functional, organism-based
[14] = species on record: Danio rerio; experiment: Inhibition of alpha-MSH-induced pigmentation in zebrafish assessed as decrease in size of black spots pre-treated with 0.2 mM compound at 9 hrs post fertilization followed by compound exposure for 37 hrs by microscopic analysis; assay type: functional, organism-based
[15] = Drug degradation assessed as hydrolysis at pH 3 to 9 by HPLC analysis; assay type: physicochemical; conditions: buffer
[16] = species on record: Danio rerio; experiment: Inhibition of pigmentation in zebrafish assessed as increase in histogram of black spots pre-treated with 0.2 mM compound at 9 hrs post fertilization followed by mock treatment for 37 hrs by microscopic analysis; assay type: functional, organism-based
[17] = species on record: Danio rerio; experiment: Inhibition pigmentation in zebrafish assessed as increase in binary threshold pre-treated with 0.2 mM compound at 9 hrs post fertilization followed by compound exposure for 37 hrs by microscopic analysis; assay type: functional, organism-based
[18] = species on record: Danio rerio; experiment: Inhibition of alpha-MSH-induced pigmentation in zebrafish assessed as increase in histogram of black spots pre-treated with 0.2 mM compound at 9 hrs post fertilization followed by compound exposure for 37 hrs by microscopic analysis; assay type: functional, organism-based
[19] = species on record: Danio rerio; experiment: Inhibition of pigmentation in zebrafish assessed as increase in histogram of black spots pre-treated with 0.2 mM compound at 9 hrs post fertilization followed by compound exposure for 37 hrs by microscopic analysis; assay type: functional, organism-based

Stability [1]	logP [2]	Stability [7]	Stability [8]	Drug degradation ([8]; TDE = time-dependent effect)	Stability [15]	Compound	Activity [3]	Activity [4]	Activity [5]	Activity [6]	Activity [9]	inhibition [10]	inhibition [11]	inhibition [12]	inhibition [13]	inhibition [14]	inhibition [16]	inhibition [17]	inhibition [18]	inhibition [19]
Unstable	-0.036	Stable	Stable	–	–	COCCOCCOCCOCC(=O)Oc1ccc(O)cc1	Dose-dependent effect	Dose-dependent effect	Dose-dependent effect	Toxic	Dose-dependent effect	–	–	–	–	–	–	–	–	–
–	0.25	Unstable	–	tde	–	Oc1ccc(O)cc1 [HYDROQUINONE]	–	–	–	Toxic	–	–	–	–	–	–	–	–	–	–
–	-0.026	Stable	Stable	–	Stable	COCCOCCOCCOCCOc1ccc(O)cc1	Dose-dependent effect	Dose-dependent effect	Dose-dependent effect	Non-toxic	Dose-dependent effect	Active	inactive	Active	inactive	Active	inactive	Active	Active	Active
